Common to all, as to format: functional
Settings in all cases: route oral

For assay [1], the system named is Rattus norvegicus. Description: Compound was tested for the inhibition of rat reversed passive Arthus pleurisy after peroral administration of 100 mg/kg dose at 3.02*10e6 no of cells with 3.37*10e cells of control. In a few lines:
(§1)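 Male Wistar rats (about 250 g) were given compound orally before the antiserum. Under ether anesthesia, 0.2 mL rabbit anti-egg albumin antiserum was injected intrapleurally. After 30 min, egg albumin (15 mg/100 g body weight in 0.1 mL saline) was given iv. Rats were killed 4.5 h later and the thoracic cavity was rinsed with 5 mL saline. Exudate volume and infiltrated cell number were measured, with inhibition % versus controls as mean ± SEM.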

Assay [2] relates to Rattus norvegicus. Description: Compound was tested for the inhibition of rat reversed passive Arthus pleurisy after peroral administration of 100 mg/kg dose at 0.43 mL of exudate volume with 0.46 mL of control (injected intrapleurally). Summed up:
as §1

In assay [3] the test system is Rattus norvegicus. Description: Inhibition of Zymosan-induced rat's paw edema(ZPE) after peroral administration of 100 mg/kg dose. Summed up:
(§2)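 Male Wistar rats (about 150 g) were dosed orally with compound suspended in 5% arabic gum, 1 h before a subplantar hind-paw injection of 0.1 mL saline. The irritant was 1% zymosan for 33 or 1% λ-carrageenin for 34. Paw volume was measured by plethysmograph before dosing and at 4 h (zymosan) or 3 h (carrageenin). Swelling is relative to initial volume, as mean ± SEM. % inhibition is versus the control group's mean swelling.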

In assay [4] the test system is Rattus norvegicus. Briefly: Antiinflammatory activity on Carrageenan rat's paw edema(CPE) after peroral administration of 100 mg/kg dose with control swelling of 65.6%. A general note: In the carrageenan paw model, swelling and tenderness develop within hours.
For assay [5], the system named is Rattus norvegicus. Description: Antiinflammatory activity on Zymosan-induced rat's paw edema(ZPE) after peroral administration of 100 mg/kg dose with control swelling of 61.0%. In a few lines: (§3)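 Male Wistar rats weighing about 150 g were dosed orally with compound suspended in 5% arabic gum. 1 h later, 1% zymosan in 0.1 mL saline was injected subplantarly into the hind paw. Paw volume was measured by plethysmograph before dosing and 4 h after zymosan, with edema as the volume difference. Inhibition % was derived from mean swelling versus the control group.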

Assay [6] relates to Rattus norvegicus. Description: Inhibition of carrageenan-induced rat's paw edema (CPE) after peroral administration of 100 mg/kg dose. Summed up: as §2
Assay [7] deals with Rattus norvegicus. Briefly: Compound was tested for the inhibition of rat reversed passive Arthus pleurisy after peroral administration of 100 mg/kg dose at 3.82*10e6 no of cells with 3.62*10e6 cells of control. In a few lines: (§4)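 Male Wistar rats (about 250 g) under ether received 0.2 mL rabbit anti-egg-albumin antiserum intrapleurally. Thirty min later they got 15 mg EA/100 g body weight in 0.1 mL saline iv. Compounds were given orally beforehand. Rats were killed 4.5 h after induction and the thoracic cavity rinsed with 5 mL saline. Exudate volume and infiltrated cell count were read as mean ± SE. % inhibition is versus control.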

Assay [8] relates to Rattus norvegicus. Description: Compound was tested for the inhibition of rat reversed passive Arthus pleurisy after peroral administration of 100 mg/kg dose at 0.72 mL of exudate volume with 0.54 mL of control (injected intrapleurally). Summed up:
as §1

Assay [9] has as its system Rattus norvegicus. Briefly: Antiinflammatory activity on Carrageenan rat's paw edema(CPE) after peroral administration of 100 mg/kg dose with control swelling of 64.2%.
The test system of assay [10] is Rattus norvegicus. Description: Antiinflammatory activity on Zymosan-induced rat's paw edema(ZPE) after peroral administration of 100 mg/kg dose with control swelling of 71.7%. In a few lines:
as §3

Assay [11] relates to Rattus norvegicus. Briefly: Compound was tested for the inhibition of rat reversed passive Arthus pleurisy after peroral administration of 100 mg/kg dose at 5.76*10e6 no of cells with 7.4*10e6 cells of control. In a few lines:
as §4

Assay [12] concerns Rattus norvegicus. Description: Antiinflammatory activity on Carrageenan rat's paw edema(CPE) after peroral administration of 100 mg/kg dose with control swelling of 73.7%.
The subject of assay [13] is Rattus norvegicus. Briefly: Compound was tested for the inhibition of rat reversed passive Arthus pleurisy after peroral administration of 100 mg/kg dose at 0.66 mL of exudate volume with 0.82 mL of control (injected intrapleurally). Summed up: as §1
Assay [14] deals with Rattus norvegicus. Description: Compound was tested for the inhibition of rat reversed passive Arthus pleurisy after peroral administration of 100 mg/kg dose at 3.36*10e6 no of cells with 3.86*10e6 cells of control. In a few lines: as §1
Assay [15] deals with Rattus norvegicus. Description: Antiinflammatory activity on Carrageenan rat's paw edema(CPE) after peroral administration of 100 mg/kg dose with control swelling of 90.0%.
For assay [16], the system named is Rattus norvegicus. Description: Antiinflammatory activity on Zymosan-induced rat's paw edema(ZPE) after peroral administration of 100 mg/kg dose with control swelling of 85.5%. In a few lines: as §3
The subject of assay [17] is Rattus norvegicus. Briefly: Compound was tested for the inhibition of rat reversed passive Arthus pleurisy after peroral administration of 100 mg/kg dose at 0.66 mL of exudate volume with 0.79 mL of control (injected intrapleurally). Summed up:
as §1

In assay [18] the test system is Rattus norvegicus. Description: Compound was tested for the inhibition of rat reversed passive Arthus pleurisy after peroral administration of 100 mg/kg dose at 3.77*10e6 no of cells with 3.86*10e6 cells of control. In a few lines: as §4
The subject of assay [19] is Rattus norvegicus. Description: Compound was tested for the inhibition of rat reversed passive Arthus pleurisy after peroral administration of 100 mg/kg dose at 0.64 mL of exudate volume with 0.79 mL of control (injected intrapleurally). In a few lines:
as §1

For assay [20], the system named is Rattus norvegicus. Description: Antiinflammatory activity on Carrageenan rat's paw edema(CPE) after peroral administration of 100 mg/kg dose with control swelling of 63.7%.
Assay [21] deals with Rattus norvegicus. Description: Antiinflammatory activity on Zymosan-induced rat's paw edema(ZPE) after peroral administration of 100 mg/kg dose with control swelling of 69.5%. In a few lines: as §3
The subject of assay [22] is Rattus norvegicus. Briefly: Compound was tested for the inhibition of rat reversed passive Arthus pleurisy after peroral administration of 100 mg/kg dose at 1.19*10e6 no of cells with 7.4*10e6 cells of control. Summed up: as §1
Assay [23] concerns Rattus norvegicus. Briefly: Compound was tested for the inhibition of rat reversed passive Arthus pleurisy after peroral administration of 100 mg/kg dose at 0.28 mL of exudate volume with 0.82 mL of control (injected intrapleurally). In a few lines: as §1
In assay [24] the test system is Rattus norvegicus. Briefly: Antiinflammatory activity on Carrageenan rat's paw edema(CPE) after peroral administration of 100 mg/kg dose with control swelling of 71.9%.
Assay [25] deals with Rattus norvegicus. Description: Antiinflammatory activity on Zymosan-induced rat's paw edema(ZPE) after peroral administration of 100 mg/kg dose with control swelling of 72.9%. Summed up: as §3

`O=C(NN1CCOCC1)c1c(O)c2cccnc2n(-c2ccccc2)c1=O`: the inhibition in vivo at 100 mg/kg is 10.4% in the assay with Rattus norvegicus [1], 14.6% in the assay with Rattus norvegicus [2], -8.5% in the assay with Rattus norvegicus [3] and -26.2% in the assay with Rattus norvegicus [6]. Also, the Swelling with Rattus norvegicus [4] came to 82.8%; with Rattus norvegicus [5] it was 66.2%.

With `CCCCNC(=O)c1c(O)c2cccnc2n(-c2ccccc2)c1=O`, the inhibition in vivo at 100 mg/kg is 7.7% with Rattus norvegicus [7], 12.8% in the assay on Rattus norvegicus [3], -36.7% in the assay with Rattus norvegicus [8] and 20.4% in the assay with Rattus norvegicus [6]. Besides, the Swelling amounted to 51.1% in the assay on Rattus norvegicus [9] and 62.5% with Rattus norvegicus [10].

For `COc1ccc(NC(=O)c2c(O)c3cccnc3n(-c3ccccc3)c2=O)cn1`, the inhibition in vivo at 100 mg/kg in the assay on Rattus norvegicus [3] was 13.1%; in the assay with Rattus norvegicus [11], 22.2%; with Rattus norvegicus [13] it was 19.5%; in the assay on Rattus norvegicus [6] it was -10.2%. Moreover, the Swelling with Rattus norvegicus [12] is on record as 72.3%; in the assay with Rattus norvegicus [5] it was 53%.

For `O=C(Nc1cccc([N+](=O)[O-])c1)c1c(O)c2cccnc2n(-c2ccccc2)c1=O`, the inhibition in vivo at 100 mg/kg turned out to be 15.4% in the assay on Rattus norvegicus [14], 5.7% with Rattus norvegicus [3], 19.1% with Rattus norvegicus [17] and 7.4% in the assay with Rattus norvegicus [6]. The Swelling is given as 83.6% in the assay on Rattus norvegicus [15] and 80.6% in the assay with Rattus norvegicus [16].

With `O=C(Nc1nccs1)c1c(O)c2cccnc2n(-c2ccccc2)c1=O`, the inhibition in vivo at 100 mg/kg in the assay on Rattus norvegicus [18] turned out to be 15.4%; with Rattus norvegicus [19], 18.1%; in the assay on Rattus norvegicus [3] it was 4.6%; in the assay on Rattus norvegicus [6], 2.5%. The Swelling with Rattus norvegicus [20] was 69.9%; in the assay with Rattus norvegicus [21], 66.3%.

In the case of `Cc1cnccc1NC(=O)c1c(O)c2cccnc2n(-c2ccccc2)c1=O`, the inhibition in vivo at 100 mg/kg in the assay with Rattus norvegicus [3] was 26.9%; with Rattus norvegicus [22], 83.9%; in the assay on Rattus norvegicus [23], 65.9%; with Rattus norvegicus [6] it was 8.8%. In addition, the values for the Swelling in the assay with Rattus norvegicus [24] and with Rattus norvegicus [25] were 64.6% and 53.3%, respectively.

One may read the inhibition in vivo as the relative decrease from the control value, in per cent.
